Bioassay records: PubChem BioAssay, The Scripps Research Institute Molecular Screening Center
ABHD4 inh: inhibits mouse alpha/beta hydrolase domain 4; Q8VD66; actives 0.54% (n = 370,000); inhibition, % at 8.92 µM; purified mABHD4, FP-Rh probe fluorescence polarization;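 active = inhibition exceeding the mean over every tested compound plus 3 SD, cut at about 30% in these data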
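Material: mouse ABHD4 enzyme, wild type; Benchmarks: S159A mutant high control, sample median low control; Buffer or medium: HEPES pH 7.0, NaCl, Pluronic buffer; Signal: fluorescence polarization; Read-out: percent inhibition of probe binding, normalized to plate controls; Timing: pre-incubation 45 min, probe exposure 60 min, at 25 °C; Dosing: 8.92 µM, single dose.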
PAFAH1B2 inh: inhibitors of human PAFAH1B2 | P68402 | recombinant PAFAH1B2, FP-rhodamine activity probe, fluorescence polarization | inhibition, % at 3.39 µM | actives 1.2% (n = 340,000);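 active = inhibition above the mean of all tested compounds plus 3 SD, cut at about 24% in these data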
pPAFAH inh: pPAFAH (human) enzyme inhibition | inhibition, % at 3.39 µM | recombinant pPAFAH, FP-rhodamine probe fluorescence polarization | Q13093 | actives 1.5% (n = 330,000);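 active = inhibition above the mean inhibition across the screen plus 3 SD, cut at about 25% in these data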;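 also: inhibitors block binding of the rhodamine activity-based probe so polarization drops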
Target sequence (Q13093 whole entry, looked up): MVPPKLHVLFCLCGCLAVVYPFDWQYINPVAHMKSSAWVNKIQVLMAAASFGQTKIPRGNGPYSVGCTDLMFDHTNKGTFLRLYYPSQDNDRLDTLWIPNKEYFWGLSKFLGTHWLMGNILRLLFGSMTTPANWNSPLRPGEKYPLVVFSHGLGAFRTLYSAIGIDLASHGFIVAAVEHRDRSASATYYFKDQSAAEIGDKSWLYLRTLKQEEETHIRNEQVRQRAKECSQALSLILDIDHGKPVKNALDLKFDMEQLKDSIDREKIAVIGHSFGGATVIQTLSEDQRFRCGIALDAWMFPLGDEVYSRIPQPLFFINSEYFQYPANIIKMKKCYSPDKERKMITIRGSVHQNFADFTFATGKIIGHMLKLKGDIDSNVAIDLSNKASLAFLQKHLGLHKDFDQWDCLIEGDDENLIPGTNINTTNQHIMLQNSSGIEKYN
PAFAH1B3 FP inh: PAFAH1B3 (human) inhibition. Q15102. recombinant PAFAH1B3, FP-rhodamine probe, fluorescence polarization. inhibition, % at 3.39 µM. actives 0.28% (n = 340,000). AID 492972;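 active = inhibition above the screen-wide average of all tested compounds plus 3 SD, cut at about 25% in these data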
HTRA1 inhibitor: blocks human HTRA1 serine peptidase. inhibition, % at 5.96 µM. recombinant HTRA1, FP-rhodamine activity-based probe, fluorescence polarization. actives 0.5% (n = 340,000); in the data active = inhibition above about 36%
PAFAH2 FP inh: inhibitors of human PAFAH2. Q99487. recombinant PAFAH2, FP-rhodamine activity probe, fluorescence polarization. inhibition, % at 3.39 µM. actives 0.99% (n = 340,000);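 active = inhibition above the mean over all tested compounds plus 3 SD, cut at about 30% in these data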;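 also: inhibitors block probe labeling of enzyme so polarization drops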
Hits are given with their value; . = inactive; / = no result given. Hits are enriched below; roughly 2.8% of the tested compounds scored in any of these assays.

SMILES | ABHD4 inh | PAFAH1B2 inh | pPAFAH inh | PAFAH1B3 FP inh | HTRA1 inhibitor | PAFAH2 FP inh
COc1ccccc1/C=c1\sc2nc(-c3ccco3)nn2c1=O | / | . | 25 | . | . | .
CCOc1cc(NS(=O)(=O)c2ccccc2)c(OCC)cc1NC(=O)c1ccco1 | . | . | 31 | . | . | .
COc1ccccc1NC(=S)NCCc1ccc(Cl)cc1 | . | 34 | . | . | . | .
Cn1c(=O)n(CCCOc2ccc(Br)cc2)c2ccccc21 | . | . | 32 | . | . | .
COC(=O)[C@]12C=CCN1[C@@H](c1ccc(Cl)cc1)c1c(c3ccccc3n1S(=O)(=O)c1ccc(C)cc1)C2 | . | / | / | / | / | /
CCOC(=O)Cc1csc(NC(=O)c2sc3nc4cc(C)ccc4cc3c2N)n1 | . | . | . | . | . | .
O=C(NCc1c(F)cccc1F)C1CCC(CNS(=O)(=O)c2cccc3cccnc23)CC1 (stereo not drawn) | . | / | / | / | / | /
COc1ccc(NC(=S)Nc2ccc3nsnc3c2)cc1 | . | . | . | 66 | . | 41
CCn1c(CSc2nnc(-c3cccnc3)n2-c2ccccc2C)nc2cc(C(=O)O)ccc21 | / | / | 42 | / | / | /
CC1CCN(C(=O)COC(=O)c2ccc([N+](=O)[O-])o2)CC1 | . | . | 28 | . | . | .
C/C(=N\Nc1nc(-c2ccccc2)cs1)c1cccs1 | . | . | . | . | . | .
O=C(CCc1ccc(S(=O)(=O)N2CCOCC2)cc1)N/N=C/c1ccc(F)cc1F | . | . | . | . | . | .
CCOc1ccc(NC(=S)Nc2ccc3nsnc3c2)cc1 | . | 34 | . | 54 | . | 52
O=C(c1coc(=O)c(Br)c1)N1CCC(C(O)(c2ccccc2)c2ccccc2)CC1 | . | . | . | . | . | .
CC(C)Oc1cccc(C(=O)C2CCCN(Cc3ccc4nonc4c3)C2)c1 (stereo not drawn) | . | . | 32 | . | . | .
CNC(=O)C(=O)Nc1nc(C23CC4CC(CC(C4)C2)C3)cs1 | . | 26 | . | . | . | .
O=C(NCCc1c[nH]c2ccccc12)OCc1cn(Cc2ccccc2C(F)(F)F)nn1 | . | / | / | / | / | /
Cc1ccccc1NS(=O)(=O)c1cccc(C(=O)Nc2cccc(C(=O)O)c2)c1 | . | . | 27 | . | . | .
COc1ccc(NS(=O)(=O)c2cccc(C(=O)NNC(=O)NCCCl)c2)cc1 | . | . | . | . | . | .
COC(=O)C1CN(CCO)CCS(=O)(=O)N1Cc1cn(Cc2ccccc2Br)nn1 (stereo not drawn) | . | / | / | / | / | /
CO[C@H]([C@H](C)/C=C/N(C)C=O)[C@@H](C)C(O)CC[C@H](C)[C@H](O)[C@H](C)[C@H]1OC(=O)/C=C/C(C)=C/C[C@H](O)C[C@@H]2C=CC[C@@H](C[C@H](OC)[C@@]3(CO3)[C@@H](OC)C[C@@H](OC)[C@@H]1C)O2 (stereo partly drawn) | . | / | / | / | / | /
CC(C)Cn1c2ccccc2c2cc(C(=O)O)ccc21 | . | 29 | . | . | . | .
C=CCNC1CCC12CCC(c1ccccc1)CC2 (stereo not drawn) | . | / | / | / | / | /
COc1ccc(C(=O)OCC(=O)NC2CC2)cc1 | . | / | / | / | . | /
O=S1(=O)C=CCN1Cc1cn(Cc2ccc(F)cc2)nn1 | . | / | / | / | / | /
SMILES | ABHD4 inh | PAFAH1B2 inh | pPAFAH inh | PAFAH1B3 FP inh | HTRA1 inhibitor | PAFAH2 FP inh
C=CC[C@H](CC(=O)NCCO)C(=O)N[C@H](COC(=O)[C@@H](CC=C)Cc1ccc(F)cc1)c1ccccc1 | . | 25 | . | . | . | .
CCOC(=O)c1cnc2ccc(C)cc2c1Sc1ccccc1 | . | . | . | . | . | .
CCCCOc1ccc(C(=O)n2ccc3ccc(-c4ccc5ccn(Cc6ccc(OC)cc6)c5c4)cc32)cc1 | . | / | / | / | / | /
Cc1ccc(/C=C2\Oc3c(ccc(O)c3CN3CCN(CCO)CC3)C2=O)cc1 | . | . | . | . | . | .
COc1cccc(/C=N/NC(=O)c2[nH]c(C)c(C(=O)N/N=C/c3cccc(OC)c3O)c2C)c1O | . | . | 28 | 45 | . | .
O=C(COC(=O)c1c(Cl)cccc1Cl)NC1CCCCCCC1 | . | . | . | . | . | .
O=C(Nc1ccc(Cl)cc1)Nc1nnc(-c2ccncc2)s1 | . | . | . | . | . | .
